Sampled rows, rich in hits. Any-hit rate of the full collection: about 0.55%.
V1aR counter: activates human V1a receptor in oxytocin agonist counter-screen. CHO-V1R cells, Fluo-8 calcium fluorescence, agonist mode; 0% DMSO, 100% 3 nM vasopressin. activation, % at 3 µM. 320,000 compounds, 0.25% hits;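 active = activation above the mean activation of all tested compounds plus 3 SD, per screening run, cut at about 20% in these data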;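 note: signal is peak over basal fluorescence ratio across a 100 second FLIPR read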
zfTRPN1 agonist: agonists of zebrafish TRPN1 channel; HEK293 zebrafish TRPN1-YFP, Fluo-8 calcium fluorescence; 100% = response to 87 µM carbachol; activation, % at 3 µM; 220,000 compounds, 0.18% hits;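 active = activation above its plate's cutoff, the mean activation of test wells on that plate plus 3 SD, cut at about 19% in these data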
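Assay system: Zebrafish TRPN1-YFP in HEK293 cells | Incubation: Dye loading 1 h at 37 °C, then 30 min room temperature | Measured by: Kinetic Fluo-8 fluorescence, ex 470-495, em 515-575 nm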
TRPML3 ag: activates the human TRPML3 channel; HEK293 TRPML3-YFP, Fluo-8 calcium fluorescence; 100% = the carbachol control signal; activation, % at 3 µM; 220,000 compounds, 0.29% hits;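 active = activation above its plate's cutoff, the mean activation of the plate's test wells plus 3 SD, cut at about 12% in these data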
Target sequence (Q8TDD5 whole entry, looked up): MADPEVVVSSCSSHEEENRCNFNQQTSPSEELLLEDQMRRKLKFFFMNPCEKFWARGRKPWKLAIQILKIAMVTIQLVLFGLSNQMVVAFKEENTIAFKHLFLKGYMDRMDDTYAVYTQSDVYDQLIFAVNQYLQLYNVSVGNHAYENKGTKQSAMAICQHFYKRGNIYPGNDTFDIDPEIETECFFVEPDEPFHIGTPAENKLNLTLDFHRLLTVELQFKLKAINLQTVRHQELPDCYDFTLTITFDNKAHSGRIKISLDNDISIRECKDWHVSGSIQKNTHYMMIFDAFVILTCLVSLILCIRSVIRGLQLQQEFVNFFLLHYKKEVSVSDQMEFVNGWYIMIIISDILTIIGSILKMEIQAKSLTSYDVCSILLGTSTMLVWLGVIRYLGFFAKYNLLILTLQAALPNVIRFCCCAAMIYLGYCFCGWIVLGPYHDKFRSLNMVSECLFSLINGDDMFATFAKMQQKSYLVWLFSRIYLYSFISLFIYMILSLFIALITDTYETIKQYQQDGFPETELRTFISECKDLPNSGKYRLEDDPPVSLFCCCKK
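Test system: HEK293 cells stably carrying human TRPML3-YFP; Doses: single dose, 3 µM final nominal compound, 0.3% DMSO final; Schedule: dye loading 1 h 37 °C then 30 min ambient, 125 s read; Technique: Fluo-8 calcium fluorescence; Benchmarks: high control carbachol 87 µM, low control DMSO.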
OXTR ag: activates the human oxytocin receptor | P30559 | CHO-OTR cells, Fluo-8 calcium fluorescence; normalized: DMSO 0%, oxytocin 100% | activation, % at 3 µM | 320,000 compounds, 0.32% hits | AID 2435;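 active = activation above the mean of all tested compounds plus 3 SD, cutoff set per screening run, cut at about 20% in these data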;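 note: peak over basal fluorescence ratio from a 100 s FLIPR kinetic read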
OXTR potentiate: potentiates the human oxytocin receptor response; P30559; CHO-OTR cells, Fluo-8 calcium fluorescence, potentiator mode; 0% = oxytocin EC15, 100% = EC100; activation, % at 3 µM; 320,000 compounds, 0.061% hits;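 active = activation above that plate's cutoff, the mean activation of tested compounds plus 3 SD, cut at about 6.6% in these data, passing the limit was not always enough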
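Assay system: CHO cell line stably expressing human OTR. Reagent: EC15 oxytocin agonist. Dosing: single dose, 3.0 µM nominal final compound concentration. Timing: compound 6 min at room temperature before oxytocin, 100 s read. Signal: kinetic Fluo-8 calcium fluorescence. Controls: oxytocin EC15 low and EC100 high.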
V1aR agonist cf: confirmation of human vasopressin V1a receptor agonists; shares compounds with V1aR counter; CHO-V1R cells, Fluo-8 calcium fluorescence, agonist; activation, % at 3 µM; 180 compounds, 20% hits; AID 434964;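 active = average activation exceeds primary screen hit cutoff, cut at about 21% in these data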;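 note: peak over basal fluorescence ratio during a 100 s FLIPR read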
OXTR ag counter: counter-screen for V1a receptor agonists: oxytocin receptor agonists; shares compounds with V1aR counter; CHO-OTR cells, Fluo-8 calcium fluorescence, agonist; activation, % at 3 µM; 180 compounds, 10% hits; AID 434969;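 active = mean activation over three repeats above the cutoff from the earlier oxytocin receptor agonist screen, cut at about 20% in these data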;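 note: peak over minimum fluorescence ratio within a 100 second FLIPR read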
Large screens that a line does not name were inactive (follow-up assays come after a bar, where shown).

S=c1[nH]nc(-c2cccs2)n1/N=C/c1c(Cl)cccc1Cl	V1aR counter 27 | V1aR agonist cf inactive | OXTR ag counter inactive
Cc1ccc(NC(=O)c2ccc(OC(=S)N3CCOCC3)cc2)cc1	V1aR counter 26 | V1aR agonist cf inactive | OXTR ag counter inactive
CC1=CC(=O)C=C(C)C1=NOS(=O)(=O)c1ccccc1	none (no result: V1aR counter, OXTR ag, OXTR potentiate)
Cc1cccc(Cn2c(NCCO)nc3c2c(=O)n(C)c(=O)n3C)c1	none
COc1cc(OC)cc(C(=O)NCCS(=O)(=O)N2CCN(Cc3ccccc3)CC2)c1	none (no result: zfTRPN1 agonist, TRPML3 ag)
CC(NC(=O)Nc1ccc([N+](=O)[O-])cc1)C(c1ccccc1)N1CCOCC1 (configuration not stated)	V1aR counter 52 | V1aR agonist cf 26 | OXTR ag counter inactive
CC(NC(=O)Nc1ccc(Cl)c(Cl)c1)C(c1ccccc1)N1CCOCC1 (configuration not stated)	V1aR counter 44 | V1aR agonist cf 25 | OXTR ag counter inactive
CCOc1ccc(CONS(=O)(=O)c2ccc(NC(C)=O)cc2)cc1Cl	V1aR counter 23 | V1aR agonist cf inactive | OXTR ag counter inactive
NC(=O)CC[C@@H]1NC(=O)[C@@H]2CCCN2C(=O)c2cc([N+](=O)[O-])cc(I)c2NCCCC[C@@H](C(=O)NC(CC(=O)O)C(N)=O)NC1=O (some centres not stated)	none
CCOC(=O)N1CCC(NC(=O)c2cccc3c2C(=O)N(Cc2cccnc2)C3)CC1	none
CCN(CC)CCCNCC(=O)Nc1ccc2c(c1)CCC2	none
O=C(NC(=S)Nc1ccc2cn[nH]c2c1)c1ccccc1	none
O=C(CCCN=C1NS(=O)(=O)c2ccccc21)OCC(=O)c1ccc(Br)cc1	V1aR counter 26 (no result: zfTRPN1 agonist, TRPML3 ag) | V1aR agonist cf inactive | OXTR ag counter inactive
CC(OC(=O)c1ccco1)C(=O)Nc1ncc(Cl)cc1Cl (configuration not stated)	none (no result: zfTRPN1 agonist, TRPML3 ag)
COC(=O)C1=C(C)N(Cc2ccccc2)C(=NCCc2c[nH]c3ccccc23)N[C@H]1c1cccc(C(F)(F)F)c1	V1aR counter 20 (no result: zfTRPN1 agonist, TRPML3 ag) | V1aR agonist cf inactive | OXTR ag counter inactive
O=C(Nc1ccccn1)c1ccc2c(c1)S(=O)(=O)c1ccccc1C2=O	none
COc1cc(C(=O)NCC2CCCN2S(=O)(=O)c2cccs2)cc(OC)c1OC (configuration not stated)	none (no result: zfTRPN1 agonist, TRPML3 ag)
O=C(NC(=S)NCCc1ccccn1)c1ccco1	V1aR counter 117 | V1aR agonist cf inactive | OXTR ag counter inactive
O=C(COc1ccc(-c2nnco2)cc1)Nc1ccc(C(F)(F)F)cc1	V1aR counter 21 (no result: zfTRPN1 agonist, TRPML3 ag) | V1aR agonist cf inactive | OXTR ag counter inactive
O=C1OC[C@H]2CCCN2C(=O)[C@@H](CC(=O)N(CCO)Cc2ccccc2)C/C=C\CC[C@H]1Cc1ccc(F)cc1	none (no result: zfTRPN1 agonist, TRPML3 ag)
CCCCCc1ccc(OCCCC[n+]2ccc(C)cc2)c(CCCCC)c1	V1aR counter 22 | V1aR agonist cf inactive | OXTR ag counter inactive
CC(NC(=O)c1ccc(Cl)cc1Cl)C(c1ccccc1)N1CCOCC1 (configuration not stated)	none
O=C(OCC(=O)N1CCC(Cc2ccccc2)CC1)c1ccc[nH]c1=O	none
COc1cc(C(=O)NNC(=S)NC(=O)c2ccccc2C)cc(OC)c1OC	V1aR counter 29 | V1aR agonist cf inactive | OXTR ag counter inactive
O=C1c2cccc3c(N4CCCCC4)ccc(c23)C(=O)N1c1ccc(Cl)cn1	none (no result: V1aR counter, OXTR ag, OXTR potentiate)
Cc1noc(C)c1COC(=O)c1ccc(F)c(S(=O)(=O)N2CCCCC2)c1	none
C/C(=N/NC(=O)c1ccncc1)c1cc2ccc(O)cc2oc1=O	V1aR counter 30 | V1aR agonist cf 584 | OXTR ag counter 700
COc1ccc(Cl)cc1C(=O)NNC(=S)NC(=O)c1cc(-c2ccccc2)nc2ccccc12	V1aR counter 26 | V1aR agonist cf 35 | OXTR ag counter 21
Cc1sc(NC(=O)c2ccco2)c(C(c2cccnc2)N2CCN(CCO)CC2)c1C (configuration not stated)	none
CCC(C)C(NC(=O)OCc1ccccc1)C(=O)NC(Cc1ccc(O)cc1)C(=O)OC (configuration not stated)	V1aR counter 27 | V1aR agonist cf inactive | OXTR ag counter inactive
Cc1ccc(C2C(C#N)=C(N)Oc3cc(N)ccc32)cc1 (configuration not stated)	none (no result: zfTRPN1 agonist, TRPML3 ag)
O=C(O)c1cccc(CN2C(=O)c3ccccc3C2=O)c1	none (no result: zfTRPN1 agonist, TRPML3 ag)
CCOc1cccc(-c2c(C(=O)N/N=C/c3cccs3)nnn2-c2nonc2N)c1	V1aR counter 24 (no result: zfTRPN1 agonist, TRPML3 ag) | V1aR agonist cf inactive | OXTR ag counter inactive
O=C1/C(=C/c2cccs2)CCC/C1=C\c1cccs1	none (no result: zfTRPN1 agonist, TRPML3 ag)
Cc1ccccc1Cn1nnc(C(=O)Nc2ccc3c(c2)OCCO3)c1N	none (no result: zfTRPN1 agonist, TRPML3 ag)
COc1ccc2nc(NC(=O)Cc3ccc(OC)c(S(=O)(=O)N4CCOCC4)c3)sc2c1	V1aR counter 23 | V1aR agonist cf inactive | OXTR ag counter inactive
COc1ccc(CC(=O)Nc2ccc(NC(=O)c3ccccc3F)cc2)cc1	V1aR counter 32 | V1aR agonist cf inactive | OXTR ag counter inactive
Cc1cccc(N/C(N)=N/c2nc(C)cc(C)n2)c1	V1aR counter 21 | V1aR agonist cf inactive | OXTR ag counter inactive
CC(C)c1ccc(NC(=O)C2CCC(CNC(=O)[C@@H]3Cc4ccccc4CN3)CC2)cc1 (some centres not stated)	V1aR counter 24 (no result: zfTRPN1 agonist, TRPML3 ag) | V1aR agonist cf inactive | OXTR ag counter inactive
COC(CNC(=O)c1cn(C)c2ccc(S(=O)(=O)N3CCOCC3)cc2c1=O)OC	none (no result: zfTRPN1 agonist, TRPML3 ag)
CCOC(=O)C(CC(=O)O)=C(c1ccccc1)c1ccccc1	V1aR counter 21 (no result: zfTRPN1 agonist, TRPML3 ag) | V1aR agonist cf inactive | OXTR ag counter inactive
COc1ccc(OC)c2c1C(=O)c1ccccc1C2=O	V1aR counter 23 | V1aR agonist cf 33 | OXTR ag counter 21
O=C(c1ccccc1NS(=O)(=O)c1ccc(Cl)cc1)N1CCc2ccccc21	V1aR counter 21 | V1aR agonist cf inactive | OXTR ag counter inactive
CCOc1cc(/C=C2\SC(=S)N(NS(=O)(=O)c3ccc(C)cc3)C2=O)ccc1O	none (no result: zfTRPN1 agonist, TRPML3 ag)
COc1ccccc1OCC(=O)Nc1cc2c(cc1C(=O)O)OCCCO2	none (no result: zfTRPN1 agonist, TRPML3 ag)
COc1cc(C(=O)NNC(=S)NC(=O)c2ccc3c(c2)OCO3)cc(OC)c1OC	none
COc1ccc(SC[C@H](Cc2ccccc2)N2CC[C@@H](C)CCC2=O)cc1	none (no result: zfTRPN1 agonist, TRPML3 ag)
O=C(O)c1cccc(CSc2nc(-c3ccc(Cl)cc3)cc(C(F)(F)F)n2)c1	V1aR counter 21 | V1aR agonist cf inactive | OXTR ag counter inactive
COC(=O)C(/C=N/OCc1ccc([N+](=O)[O-])cc1)NC(=O)c1ccccc1 (configuration not stated)	V1aR counter 25 | V1aR agonist cf inactive | OXTR ag counter inactive
COc1cc2c(cc1CNC[C@H]1O[C@@H](n3cnc4c(N)ncnc43)[C@H](O)[C@@H]1O)OCO2	none (no result: zfTRPN1 agonist, TRPML3 ag)

Screens as filed in PubChem.
